F508del corr: correctors of CFTR F508del function in bronchial epithelial cells; CFBE cells, YFP halide quenching; stimulated with forskolin plus potentiator P3; % fluorescence drop versus neutral controls; activity (quench increase), % at 7.58 µM; actives 0.36% (n = 350,000); AID 720511;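 active = mean added fluorescence quench of at least 8% versus neutral control, with both replicates also reaching 8%; inconclusive = only one of the mean or replicate conditions met; inactive = mean below 8% and not both replicates reaching 8%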;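 also: cells transiently co-express mutant CFTR-F508del with the halide-sensitive YFP; corrector assay measuring rescue of mutant channel to the surface after 24 h compound exposure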
Env fusion inh: inhibitors of HIV Env-mediated cell fusion. actives 1.1% (n = 360,000). inhibition, % at 12.3 µM. HeLa-JRFL Env/CEM21 cell fusion, luciferase;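 active = mean replicate inhibition score of at least 50 and every replicate individually at or above 50; inconclusive = only one of the two criteria met; inactive = mean below 50 and not all replicates reaching 50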;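 also: 0% = plate neutral controls and 100% = maraviroc near 300 nM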
PAX8 inh HTS: lowers PAX8-driven luciferase in RMG-I cells; inhibition, % at 12.6 µM; RMG-I TPO-luciferase reporter, SteadyGlo, 24 h; actives 1.2% (n = 360,000);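 active = mean replicate inhibition at least 60% with every replicate also reaching 60%; inconclusive = only one of the two criteria is met; inactive = mean below 60% and not all replicates reaching 60%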;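 also: luciferase light reporting Pax8 driven TPO promoter activity; plate controls were median of neutral control wells for no effect and mitoxantrone controls for full effect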
EWS-Fli block: blocks EWS/Fli oncoprotein-driven transcription; A673 NR0B1-luciferase reporter, viability-normalised; inhibition, % at 12.6 µM; actives 0.67% (n = 350,000);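 active = mean inhibition of at least 50% after viability correction, with every replicate also passing that limit; inconclusive = mean reaches 50% but only one of two replicates passes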;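 also: firefly luciferase signal divided by Alamar Blue viability fluorescence both relative to DMSO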
FN deposit inh: fibronectin deposition inhibition; AH1F fibroblasts, Alexa488-fibronectin deposition fluorescence, overnight; inhibition, % at 12.6 µM; actives 0.086% (n = 350,000); AID 743247;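 active = mean inhibition across replicates of 30% or more, regardless of how many single replicates reach that level; inconclusive = mean under 30% yet at least half of replicates reach 30%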;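 also: positive control wells lacked labelled fibronectin entirely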
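Material: AH1F fibroblast monolayer depositing Alexa488-labelled fibronectin into matrix / Amount: 10000 AH1F cells per well / Signal: fluorescence 485/525 nm / Medium: DMEM, 2% serum / Compound: single dose, pinned / Incubation: 1 h cell adhesion before compound, then overnight fibronectin incubation / Reagent: Alexa488-FN, 24 nM final / Read-out: inhibition of fibronectin deposition signal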
PGC1a acetyl inh: modulators of PGC1a acetylation; actives 0.17% (n = 350,000); U2OS PGC1a acetylation, AlphaScreen anti-acetyl-lysine; with virally co-expressed GCN5 acetyltransferase; inhibition, % at 15.6 µM;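 active = every replicate shows inhibition of at least 40%; inconclusive = mean inhibition at least 40% but some replicate below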;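 also: 0% = neutral control wells and 100% = positive control wells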
DNA binder FP: DNA binding small molecules. AID 720586. AC35, µM (highest dose often 68 µM), without a hit: at the top dose activity change, negative = DNA binding. salmon sperm DNA acridine orange fluorescence polarization. actives 2% (n = 640). shares compounds with EWS-Fli block;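 active = fitted curve reaches a 35% signal fall AC35 below twice the sample's top valid tested dose, actives reach about 48 µM in these data; inactive = the rest, including activity in the rising direction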;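 also: lower polarization ratio signals compound binding to DNA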
* = called active by the depositor; ? = inconclusive; · = no result shown; ! = not confirmed by another sample; [ ] = another dose, or the depositor's remark. Hits are enriched below; roughly 2.3% of the tested compounds scored in any of these assays.

SMILES	F508del corr	Env fusion inh	PAX8 inh HTS	EWS-Fli block	FN deposit inh	PGC1a acetyl inh	others
Cc1cccc(N=C2c3cc([N+](=O)[O-])ccc3-c3c2cc([N+](=O)[O-])cc3[N+](=O)[O-])c1	-2.5	?	65.9*	31.2	6.0	-4.9
C[C@@H]1O[C@@H](O[C@H]2C[C@@H](O)[C@]3(CO)[C@H]4[C@H](O)C[C@]5(C)[C@@H](C6COC(=O)C6)CC[C@]5(O)[C@@H]4CC[C@]3(O)C2)[C@H](O)[C@H](O)[C@H]1O (stereo partly specified)	-1.6	-157.2	105.1*	70.3*	7.6	0.0	DNA binder FP=-0.9%
O=C1NC(=S)NC(=O)C1=Cc1cccn1-c1ccc(O)cc1	-3.1	-55.6	31.6	71.5*	2.9	·	DNA binder FP=-0.1%
O=C(O)[C@@H]1[C@@H](CO)[C@@H]2Cn3c(ccc(-c4ccccc4)c3=O)[C@H]1N2CC1CCCCC1	0.1	·	-7.5	-3.7	·	·
COc1ccc(-[n+]2c(-c3ccccc3)cc(-c3ccccc3)cc2-c2ccccc2)cc1	2.8	-4.9	92.5*	49.3	8.3	·
COC(=O)[C@@H]1[C@@H](CO)[C@@H]2Cn3c(ccc(-c4ccccc4)c3=O)[C@H]1N2S(=O)(=O)c1ccccc1C	-0.3	·	-2.6	0.6	·	·
C[C@H]1CCC/C=C/[C@@H]2C[C@H](O)C[C@H]2[C@H](O)/C=C/C(=O)O1	15.8*!	94.0*!	109.5*	53.9*	-1.7	68.7*
COC1C(C)OC(OC2CC(C)(O)Cc3cc4c(c(O)c32)C(=O)c2c(O)cc3c(c2C4=O)OC2OC3(C)C(O)C(N(C)C)C2O)C(OC)C1(C)OC (stereo unspecified)	20.4*	70.7*	·	55.7*	-4.3	·	DNA binder FP=1.26µM*
Cc1cc(-c2ccccc2)cc(-c2ccccc2)[n+]1CCc1ccccc1	-2.3	17.3	84.9*	41.7	7.5	-9.6
CC[C@H]1CN2CCC1C[C@H]2[C@H](O)c1ccnc2ccc(OC)cc12 (stereo partly specified)	9.8*	-16.9	4.1	9.4	-2.8	·
CCOC(=O)C(NC(=O)C(Cc1ccc(N(CCCl)CCCl)cc1)NC(C)=O)C(C)C (stereo unspecified)	-1.1	-26.1	2.5	5.9	·	-0.7
Cc1[nH]c2ccc(OC(F)(F)F)cc2c1CCNCc1ccc(Cl)cc1	0.9	92.6*	29.6	11.8	29.7	-3.2
C=CCN1[C@@H]2CN(C(=O)NC(C)C)C[C@H]1C2c1ccc(Br)cc1 (stereo partly specified)	·	·	·	·	-8.3	·
C[C@@H]1O[C@@H](O[C@@H]2C=C3CC[C@@H]4C(CC[C@]5(C)[C@@H](c6ccc(=O)oc6)CC[C@]45O)[C@@]3(C)CC2)[C@H](O)[C@H](O)[C@H]1O (stereo partly specified)	23.6*	93.1*	108.4*	70.9*	13.1	67.0*	DNA binder FP=-9.6%
CC(C)CCn1c(=O)c(C(=O)Nc2ccccc2S(N)(=O)=O)c(O)c2ccccc21	·	?	69.3*	·	-9.1	3.4
COc1ccc(C(=O)N/N=C/C23CC[C@@H](O)CC2(O)CC[C@@H]2[C@@H]3CCC3(C)C(C4=CC(=O)OC4)CCC23O)cc1 (stereo partly specified)	-2.8	-23.7	-15.6	10.8	0.9	9.1
C[n+]1c(-c2ccccc2)cc(-c2ccc(O)cc2)cc1-c1ccccc1	0.9	6.0	3.7	4.1	-11.9	0.6
CN1[C@@H]2CN(CC3CC3)C[C@H]1C2c1ccc(Br)cc1 (stereo partly specified)	·	·	·	·	6.9	·
CCCCn1nnnc1C(CCc1ccccc1)N1CCC(n2c(=O)[nH]c3ccccc32)CC1 (stereo unspecified)	2.4	-80.7	81.4*	15.2	-4.0	-14.4
CCC(c1nnnn1Cc1ccccc1)N1CCC(n2c(=O)[nH]c3ccccc32)CC1 (stereo unspecified)	-2.2	55.3*	88.3*	7.4	7.8	25.2
O=[N+]([O-])c1ccc(-[n+]2c(-c3ccccc3)cc(-c3ccccc3)cc2-c2ccccc2)cc1	-1.0	16.8	-2.9	1.4	-8.6	-11.1
CCOC(C[n+]1c(-c2ccccc2)cc(C)cc1-c1ccccc1)OCC	-1.2	-0.6	67.3*	9.8	-5.3	·
C[C@@H]1O[C@@H](O[C@@H]2C=C3CCC4C(CC[C@]5(C)[C@@H](c6ccc(=O)oc6)CC[C@]45O)[C@@]3(C)CC2)[C@H](O)[C@H](O)[C@H]1O (stereo partly specified)	6.1	65.0*	110.4*	71.3*	5.1	60.1*	DNA binder FP=1.9%
Cc1[nH]c2ccc(OC(F)(F)F)cc2c1CCNCc1cccc([N+](=O)[O-])c1	1.2	66.8*	24.9	13.0	2.1	·
O=C(Cc1cccnc1)N1CCCCN2[C@H](C1)[C@@H](c1ccc(/C=C/c3ccccc3)cc1)[C@@H]2CO	-4.0	·	-9.8	5.8	·	-5.9
SMILES	F508del corr	Env fusion inh	PAX8 inh HTS	EWS-Fli block	FN deposit inh	PGC1a acetyl inh	others
COC(=O)[C@@H]1[C@@H](CO)[C@@H]2Cn3c(ccc(-c4ccccc4)c3=O)[C@H]1N2CC1CC1	-0.4	·	·	10.6	·	·
Clc1ccc(C[n+]2c(-c3ccccc3)cc(-c3ccccc3)cc2-c2ccccc2)cc1	-1.4	107.2*	97.3*	44.2	5.6	-26.7
O=C(Cc1cccnc1)N1CCCCN2[C@@H](CO)[C@H](c3ccc(C#CC4CC4)cc3)[C@@H]2C1	-4.6	·	22.4	23.7	·	7.7
COc1cccc(OC)c1C1=NCC(=O)Nc2c1oc1ccc(Br)cc21	3.8	-177.6	75.9*	46.5	-3.0	-17.7
COC(=O)[C@H]1[C@H](CO)[C@H]2Cn3c(ccc(-c4ccccc4F)c3=O)[C@@H]1N2CC1CCCC1	·	8.3[16.7 µM]	·	66.2*	·	·	DNA binder FP=-9.9%
CC(=O)OC1CC(OC2C(O)CC(OC3C(O)CC(OC4CCC5(C)C(CCC6C5CCC5(C)C(C7=CC(=O)OC7)CCC65O)C4)OC3C)OC2C)OC(C)C1OC1OC(CO)C(O)C(O)C1O (stereo unspecified)	0.7	68.6*	101.7*	52.9*	4.6	?	DNA binder FP=-16.7%
O=C1CN=C(c2ccccc2)c2oc3ccc(Br)cc3c2N1	·	-303.0	·	·	0.3	·
O=C([O-])c1ccc(-[n+]2c(-c3ccccc3)cc(-c3ccccc3)cc2-c2ccccc2)cc1	0.5	19.3	-0.9	9.4	1.6	-4.3
COc1ccc(OC(=O)N(C)C[C@H]2OCc3ccccc3-c3c(n(C)c4ccccc34)C(=O)N([C@@H](C)CO)C[C@@H]2C)cc1	-2.2	·	33.2	1.9	-9.9	-1.5
COC(=O)[C@H]1[C@H](CO)[C@H]2Cn3c(ccc(-c4ccccc4)c3=O)[C@@H]1N2CC1CCOCC1	0.3	·	0.3	-4.3	·	-1.2
CCCc1nc2ccc(Br)cc2c(=O)n1-c1ccc([N+](=O)[O-])c(C(F)(F)F)c1	·	13.9	93.4*	·	-8.3	22.1
O=c1c2ccccc2nc(-c2cccs2)n1-c1ccccc1	·	·	·	·	·	-9.5

High-throughput results from PubChem.
